Data: ChEMBL document CHEMBL1153955, “Indolylarylsulfones bearing natural and unnatural amino acids. Discovery of potent inhibitors of HIV-1 non-nucleoside wild type and resistant mutant strains reverse transcriptase and coxsackie B4 virus” (J Med Chem, 2009)

Experiments:
[1] = test system: Human immunodeficiency virus 2; experiment: Antiviral activity against HIV2 ROD in human CEM cells assessed as protection against virus-induced cytopathicity after 4 days; format: functional, organism-based; settings: Human immunodeficiency virus 2, ROD, CCRF-CEM, 96 h
In short: (§1)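 CEM cells (~3 × 10⁵ cells/mL) infected with ~100 CCID₅₀ per mL of HIV-1 (IIIB) or HIV-2 (ROD), then seeded into wells containing compound dilutions. After 4 days at 37 °C, syncytium (giant cell) formation was examined microscopically. EC₅₀ = concentration protecting CEM cells from HIV cytopathicity by 50%.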

[2] = Cytotoxicity against human HeLa cells assessed as drug level causing microscopically detectable alteration of normal cell morphology after 3 days; format: cell-based
In short: (§2)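 Serial compound dilutions added to confluent HeLa or Vero monolayers. MCC = minimum concentration causing microscopically detectable alteration of cell morphology after 3 days of incubation.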

[3] = Cytotoxicity against human HEL cells assessed as drug level causing microscopically detectable alteration of normal cell morphology after 3 days; format: cell-based
[4] = test system: Human alphaherpesvirus 1; experiment: Antiviral activity against HSV1 KOS in human HEL cells assessed as protection against virus-induced cytopathicity; format: functional, organism-based; settings: Human alphaherpesvirus 1, KOS
[5] = biological target: Human immunodeficiency virus type 1 reverse transcriptase (Human immunodeficiency virus 1, UniProt Q72547, Y181I); experiment: Inhibition of HIV1 reverse transcriptase p66/p51 Y181I mutant; settings: read-out: IC50
In short: (§3)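 Substrate was 0.5 µg poly(rA)/oligo(dT) 10:1 (0.3 µM 3′-OH ends) with 10 µM [³H]dTTP, at 37 °C. Acid-precipitable radioactivity was counted on GF/C filters after TCA washes.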

[6] = biological target: Human immunodeficiency virus type 1 reverse transcriptase (Human immunodeficiency virus 1, UniProt Q72547, L100I); experiment: Inhibition of HIV1 reverse transcriptase p66/p51 L100I mutant; settings: read-out: IC50; in short: as §3
[7] = Cytotoxicity against MDCK cells by MTS assay; format: cell-based, Canis lupus familiaris; settings: dog
[8] = test system: Human alphaherpesvirus 2; experiment: Antiviral activity against HSV2 G in human HEL cells assessed as protection against virus-induced cytopathicity; format: functional, organism-based; settings: Human alphaherpesvirus 2, strain G
In short: (§4)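 Confluent cell monolayers inoculated with 100 CCID₅₀ virus. After 1-2 h adsorption, residual virus removed and cultures incubated with varying compound concentrations. Cytopathicity scored once it reached completion in untreated infected controls. EC₅₀ = dose reducing virus-induced cytopathogenicity by 50%.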

[9] = test system: Human immunodeficiency virus 1; experiment: Antiviral activity against HIV1 3B in human CEM cells assessed as protection against virus-induced cytopathicity after 4 days; format: functional, organism-based; settings: Human immunodeficiency virus 1, 3B, CCRF-CEM, 96 h; in short: as §1
[10] = test system: CCRF-CEM; experiment: Antiproliferative activity against human CEM cells after 3 days; format: cell-based; settings: 72 h
In short: (§5)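 Cells seeded at 5 × 10⁴ to 7.5 × 10⁴ cells/200 µL with or without serial compound dilutions; incubated at 37 °C for 2 days (L1210) or 3 days (Molt4/C8, CEM). Cell numbers counted with a Coulter counter. CC₅₀ = concentration reducing proliferation by 50% versus untreated controls, read from plots of cell number (% of control) against concentration. Means of at least two independent experiments.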

[11] = test system: Human immunodeficiency virus 1; experiment: Antiviral activity against HIV1 with reverse transcriptase Y188L mutation in human CEM cells assessed as protection against virus-induced cytopathicity; format: functional, organism-based; settings: Human immunodeficiency virus 1, CCRF-CEM
In short: (§6)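 CEM cells (~3 × 10⁵ cells/mL) were infected with ~100 CCID₅₀ virus per mL and seeded with serial compound dilutions. After 4 days at 37 °C, syncytium (giant cell) formation was scored microscopically. EC₅₀ is the concentration giving 50% protection against virus cytopathicity.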

[12] = test system: Human immunodeficiency virus 1; experiment: Antiviral activity against HIV1 with reverse transcriptase Y181I mutation in human CEM cells assessed as protection against virus-induced cytopathicity; format: functional, organism-based; settings: Human immunodeficiency virus 1, CCRF-CEM; in short: as §6
[13] = test system: Vesicular stomatitis virus; experiment: Antiviral activity against VSV in human HEL cells assessed as protection against virus-induced cytopathicity; format: functional, organism-based
[14] = test system: Coxsackievirus B4; experiment: Antiviral activity against Coxsackievirus B4 in african green monkey Vero cells assessed as protection against virus-induced cytopathicity; format: functional, organism-based; settings: Enterovirus B; in short: as §4
[15] = test system: Human alphaherpesvirus 1; experiment: Antiviral activity against thymidine kinase deficient and acyclovir resistant HSV1 KOS in human HEL cells assessed as protection against virus-induced cytopathicity; format: functional, organism-based; settings: Human alphaherpesvirus 1, KOS
[16] = test system: Influenza A virus; experiment: Antiviral activity against influenza H1N1 virus in MDCK cells assessed as reduction of virus-induced cytopathicity by MTS method; format: functional, organism-based; settings: Influenza A virus, H1N1, MDCK
[17] = Cytotoxicity against african green monkey Vero cells assessed as drug level causing microscopically detectable alteration of normal cell morphology after 3 days; format: cell-based; settings: chlorocebus sabaeus; in short: as §2
[18] = Cytotoxicity against MDCK cells assessed as drug level causing microscopically detectable alteration of normal cell morphology; format: cell-based, Canis lupus familiaris; settings: dog
[19] = test system: Vaccinia virus; experiment: Antiviral activity against Vaccinia virus Lederle in human HEL cells assessed as protection against virus-induced cytopathicity; format: functional, organism-based; settings: Orthopoxvirus vaccinia
[20] = test system: Vesicular stomatitis virus; experiment: Antiviral activity against VSV in human HeLa cells assessed as protection against virus-induced cytopathicity; format: functional, organism-based
[21] = biological target: Human immunodeficiency virus type 1 reverse transcriptase (Human immunodeficiency virus 1, UniProt Q72547, K103N); experiment: Inhibition of HIV1 reverse transcriptase p66/p51 K103N mutant; settings: read-out: IC50; in short: as §3
[22] = test system: Human immunodeficiency virus 1; experiment: Antiviral activity against HIV1 with reverse transcriptase K103N mutation in human CEM cells assessed as protection against virus-induced cytopathicity; format: functional, organism-based; settings: Human immunodeficiency virus 1, CCRF-CEM; in short: as §6
[23] = test system: Mammalian orthoreovirus 1; experiment: Antiviral activity against Reovirus 1 in african green monkey Vero cells assessed as protection against virus-induced cytopathicity; format: functional, organism-based; settings: Mammalian orthoreovirus 1, Vero; in short: as §4
[24] = test system: Human immunodeficiency virus 1; experiment: Antiviral activity against HIV1 with reverse transcriptase L100I mutation in human CEM cells assessed as protection against virus-induced cytopathicity; format: functional, organism-based; settings: Human immunodeficiency virus 1, CCRF-CEM; in short: as §6
[25] = test system: Human immunodeficiency virus 1; experiment: Antiviral activity against HIV1 with reverse transcriptase Y181C mutation in human CEM cells assessed as protection against virus-induced cytopathicity; format: functional, organism-based; settings: Human immunodeficiency virus 1, CCRF-CEM; in short: as §6
[26] = test system: Punta Toro virus; experiment: Antiviral activity against Punta Toro virus in african green monkey Vero cells assessed as protection against virus-induced cytopathicity; format: functional, organism-based; in short: as §4
[27] = Cytotoxicity against feline CRFK cells by MTS assay; format: cell-based, Felis catus; settings: cat
[28] = test system: Influenza B virus; experiment: Antiviral activity against influenza B virus in MDCK cells assessed as reduction of virus-induced cytopathicity by visual cytopathic effect scoring method; format: functional, organism-based
[29] = test system: Influenza A virus H3N2; experiment: Antiviral activity against influenza H3N2 virus in MDCK cells assessed as reduction of virus-induced cytopathicity by MTS method; format: functional, organism-based
[30] = test system: Feline coronavirus; experiment: Antiviral activity against Feline coronavirus in feline […] cells assessed as inhibition of virus-induced cytopathicity; format: functional, organism-based; settings: Alphacoronavirus 1
[31] = Antiproliferative activity against human Molt4/C8 cells after 3 days; format: cell-based; settings: MOLT-4, 72 h; in short: as §5
[32] = test system: Sindbis virus; experiment: Antiviral activity against Sindbis virus in african green monkey Vero cells assessed as protection against virus-induced cytopathicity; format: functional, organism-based; in short: as §4
[33] = test system: Influenza A virus; experiment: Antiviral activity against influenza H1N1 virus in MDCK cells assessed as reduction of virus-induced cytopathicity by visual cytopathic effect scoring method; format: functional, organism-based
[34] = test system: L1210; experiment: Antiproliferative activity against mouse L1210 cells after 2 days; format: cell-based; settings: L1210, 48 h; in short: as §5
[35] = test system: Influenza B virus; experiment: Antiviral activity against influenza B virus in MDCK cells assessed as reduction of virus-induced cytopathicity by MTS method; format: functional, organism-based
[36] = biological target: Human immunodeficiency virus type 1 reverse transcriptase (Human immunodeficiency virus 1, UniProt Q72547); experiment: Inhibition of HIV1 reverse transcriptase p66/p51; settings: read-out: IC50
[37] = test system: Felid alphaherpesvirus 1; experiment: Antiviral activity against Feline herpesvirus in feline […] cells assessed as inhibition of virus-induced cytopathicity; format: functional, organism-based
[38] = test system: Human respirovirus 3; experiment: Antiviral activity against Parainfluenza virus type 3 in african green monkey Vero cells assessed as protection against virus-induced cytopathicity; format: functional, organism-based; settings: Human respirovirus 3, Vero; in short: as §4
[39] = test system: Coxsackievirus B4; experiment: Antiviral activity against Coxsackievirus B4 in human HeLa cells assessed as protection against virus-induced cytopathicity; format: functional, organism-based; settings: Enterovirus B; in short: as §4
[40] = test system: Respiratory syncytial virus; experiment: Antiviral activity against RSV Long in human HeLa cells assessed as protection against virus-induced cytopathicity; format: functional, organism-based; in short: as §4
[41] = test system: Influenza A virus H3N2; experiment: Antiviral activity against influenza H3N2 virus in MDCK cells assessed as reduction of virus-induced cytopathicity by visual cytopathic effect scoring method; format: functional, organism-based

Molecule `Cc1cc(C)cc(S(=O)(=O)c2c(C(=O)NC(C)CS(N)(=O)=O)[nH]c3ccc(Cl)cc23)c1` (stereo unspecified) has an EC50 [1] of over 10 µM, an MCC at 72 h [2] of 100 µM and an MCC at 72 h [3] of 20 µM. The EC50 [4] was over 4 µM, the IC50 [5] was 1.94 µM and the IC50 [6] was 0.004 µM. For the same molecule, the CC50 [7] was 12.2 µM, the EC50 [8] was over 4 µM and the EC50 [9] was 0.0023 µM. For the same molecule, the IC50 [10] was 13 µM, the IC50 [11] was over 1 µM and the IC50 [12] was over 1 µM. For the same molecule, the EC50 [13] was over 4 µM, the EC50 [14] was 12 µM and the EC50 [15] was over 4 µM. For the same molecule, the EC50 [16] was over 4 µM, the MCC at 72 h [17] was at least 20 µM and the MCC [18] was 20 µM. For the same molecule, the EC50 [19] was over 4 µM, the EC50 [20] was over 20 µM and the IC50 [21] was 0.233 µM. The IC50 [22] was 0.036 µM, the EC50 [23] was 20 µM and the IC50 [24] was 0.002 µM. It also gave an IC50 [25] of 0.39 µM, an EC50 [26] of over 20 µM and a CC50 [27] of 11.1 µM. The EC50 [28] was over 4 µM, the EC50 [29] was over 4 µM and the EC50 [30] was over 4 µM. The IC50 [31] was 8.8 µM, the EC50 [32] was over 20 µM and the EC50 [33] was over 4 µM. It also gave an IC50 [34] of 15 µM, an EC50 [35] of over 4 µM and an IC50 [36] of 0.0004 µM. For the same molecule, the EC50 [37] was over 4 µM, the EC50 [38] was over 20 µM and the EC50 [39] was 3 µM. The EC50 [40] was over 20 µM and the EC50 [41] was over 4 µM.
